Shown are actives, neighbours in structure and some others; about 4% of the full set was active somewhere.
MDM2 E3 inh – blocks human Mdm2 ubiquitin ligase activity | Q00987 | signal enhancement, % at 5 µM | cell-based MDM2 ubiquitination luciferase reporter, 2 h; 0 = plate control, 100 = twice control, blank-subtracted | 210,000 tested, 0.11% active | AID 1230;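 active = signal enhancement of 30% or more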;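 note: luminescence tracks abundance of the self-degrading MDM2-luciferase fusion protein; higher signal means inhibition of MDM2 E3 ligase activity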
Target sequence (Q00987 whole entry, looked up, the tested form may be a part): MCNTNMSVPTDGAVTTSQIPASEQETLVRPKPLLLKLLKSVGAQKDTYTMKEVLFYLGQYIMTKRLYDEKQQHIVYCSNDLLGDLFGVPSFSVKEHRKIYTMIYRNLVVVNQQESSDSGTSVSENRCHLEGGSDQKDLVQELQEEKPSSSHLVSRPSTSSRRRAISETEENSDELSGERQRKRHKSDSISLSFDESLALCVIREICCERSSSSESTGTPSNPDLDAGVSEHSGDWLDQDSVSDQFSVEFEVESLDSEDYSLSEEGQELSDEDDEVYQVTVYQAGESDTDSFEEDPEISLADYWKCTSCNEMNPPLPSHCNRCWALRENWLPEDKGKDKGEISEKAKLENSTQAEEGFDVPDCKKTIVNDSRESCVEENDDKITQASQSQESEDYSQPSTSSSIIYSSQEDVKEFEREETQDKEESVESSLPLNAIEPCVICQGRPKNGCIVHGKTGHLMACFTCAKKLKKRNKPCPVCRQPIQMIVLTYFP
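system = mammalian cells stably expressing self-ubiquitinating, self-degrading MDM2 E3–luciferase fusion | quantity = 2000 cells per well seeded | incubation = 4 h cell settling then 2 h compound exposure, 37 °C | signal = SteadyLite luminescence, 15 min reagent step | benchmarks = plate control and blank wells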
RAM inhibit – inhibitors of the yeast RAM network; S. cerevisiae dse1pr::URA3 reporter, 5-FOA growth OD615, 2 d; analog-sensitive cbk1-as2 kinase mutant strain; inhibition, % at 50 µM; 190,000 tested, 1.8% active;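 active = inhibition above a set limit, 3 SD over mean compound inhibition, cut at about 8.4% in these data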;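 note: 0% = DMSO-only wells with no growth and 100% = 10 µM 1-NA-PP1 full growth; inhibition rescues growth on 5-FOA so higher OD means more RAM inhibition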
INS promoter inh – TRM-6 insulin promoter activity inhibition. inhibition, % at 2 µM. TRM-6 cells, insulin promoter-eGFP reporter, imaging; reporter expression induced with tamoxifen. 130,000 tested, 0.9% active;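 active = inhibition above the mean plus 3 SD, with well images judged a real hit on visual review, cut at about 60% in these data, passing the limit was not always enough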
Yeast growth inh – yeast BB579 growth reduction in restrictive medium; S. cerevisiae BB579 growth, OD615, 48 h; 140,000 tested, 0.51% active; inhibition, % at 10 µM; AID 804;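 active = inhibition above a set limit, 3 SD over the mean compound inhibition, cut at about 44% in these data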
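System: Saccharomyces cerevisiae DeaD strain BB579, replicative lifespan model yeast | Buffer or medium: Restrictive glucose-based CSMM-D medium | Times: 4 h preincubation and 48 h exposure at 30 °C | Detection: OD615 turbidity measurement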
Yeast lifespan up – yeast lifespan extension; S. cerevisiae growth with nicotinamide, OD615; deaD strain in restrictive glucose medium; inhibition of the nicotinamide effect, % at 10 µM; 130,000 tested, 0.68% active; AID 775;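 active = inhibition above a set limit, placed 3 SD over the median of all compounds, cut at about 26% in these data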;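 note: 0% = nicotinamide-treated wells and 100% = cells grown without nicotinamide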
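Measured by: optical density (absorbance) at 615 nm; System: modified budding yeast, DeaD strain; Medium: restrictive CSMM-D dextrose medium; Timing: 4 h preincubation then 48 h treatment at 30 °C.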
Measles CPE – protection of cells from measles virus; Measles virus-infected cells, CPE protection, absorbance; protection (pct of control), % at 4 µM; 140,000 tested, 1.5% active; AID 841; in the data active = protection mostly above about 24%, no sharp cut-off; inactive = mostly below about 26%
Numbers without * were called inactive; ? = inconclusive; . = no result given; ! = a repeat was not active.

SMILES	MDM2 E3 inh	RAM inhibit	INS promoter inh	Yeast growth inh	Yeast lifespan up	Measles CPE
COc1cc2[nH]c(=O)n(CCC(=O)NCCCN3CCN(c4ccccc4F)CC3)c(=O)c2cc1OC	-11	3	14	.	.	.
CCCc1cc(=O)[nH]c(SCC(=O)Nc2ccc(C)cc2)n1	1	8.5*	.	.	.	.
O=C(CCS(=O)(=O)c1cccc2nonc12)NCc1ccc(Cl)cc1	-13	4	.	.	.	.
Cn1c(=O)c2c(ncn2CC(=O)NCc2cccnc2)n(C)c1=O	.	0	17	-38	-8	39*
O=C(CS(=O)(=O)c1cn(Cc2cccc(F)c2)c2ccccc12)N1CCOCC1	-10	9.3*	.	-12	-5	7
Cc1ccc(N2CC(C(=O)N/N=C/c3cccc([N+](=O)[O-])c3)CC2=O)cc1 (stereo not given)	-30	4	29	-25	9	17
Cc1ccc(NC(=O)c2ccc(CSc3ccccn3)cc2)cc1	0	8.4*	0	-27	-12	6
Cc1ccc(C)c(N(CC(=O)NC2CCCC2)C(=O)c2oc(C(C)(C)C)cc2C)c1	-7	9.5*	39	-38	-4	8
CN1C/C(=C/c2cccnc2)C(=O)/C(=C/c2cccnc2)C1	.	0	-68	-14	51*	-1
CC(C)[C@H](NC(=O)CCCn1nnc2ccccc2c1=O)C(=O)O	-73	.	.	.	.	.
Cc1cc(C)c2c(N)c(C(=O)c3ccccc3)sc2n1	-13	.	.	.	.	.
CCCCCc1c(O)c2ccccc2[nH]c1=O	0	1	41	-24	-6	36*
O=C(NCc1ccccn1)c1c(O)c2cccc3c2n(c1=O)CC3	2	-1	17	2	2	18
COc1cccc(NC(=O)c2ccncc2)c1	10	0	42	11	-20	7
COc1ccc(-n2nnnc2-c2cnc3cc4c(cc3c2C)OCO4)cc1	0	-1	.	4	-22	53*
COc1ccc(N2CC(C(=O)Nc3cc(C)ccn3)CC2=O)cc1 (stereo not given)	-1	.	.	.	.	.
CCCCCCC(=O)N/N=C1\CCCc2ccccc21	2	4	7	-39	0	5
O=S(=O)(Nc1nc2ccccc2[nH]1)c1ccccc1	-12	1	.	-22	1	12
CC(C)(C)Sc1ccc([N+](=O)[O-])cc1C(=O)Nc1ccncc1	13	.	.	.	.	.
O=C(Oc1ccc2c3c(c(=O)oc2c1)CCC3)c1ccco1	-7	4	36	-14	-12	32
CCC(=O)Nc1ccc(C(=O)CSc2nc3ccccc3[nH]2)cc1	8	2	60*	-49	-2	4
COc1ccc(C2=NOC(C(=O)Nc3cc(Br)ccc3O)C2)cc1OC (stereo not given)	-19	2	74*	-28	-6	19
COc1ccc(-c2c(C(C)=O)c(C)nc3sc4c(=N)n(N)cnc4c23)cc1	9	1	.	-19	8	4
O=C(NNC1=NC2(CCCC2)Cc2ccccc21)c1ccncc1	-3	0	-6	.	.	.
O=C(CSc1nnc(Cc2cc(=O)[nH]c(=O)[nH]2)n1-c1ccccc1)N1CCCc2ccccc21	-4	8.6*	.	-20	-3	5
SMILES	MDM2 E3 inh	RAM inhibit	INS promoter inh	Yeast growth inh	Yeast lifespan up	Measles CPE
C=CCN1C(=O)/C(=C2/Sc3ccccc3N2C)SC1=Nc1ccccc1C	-10	6	36	-38	-10	51*
COC(=O)c1ccc(Sc2ccc(C)cc2)c(N)c1	23	0	.	-2	-24	9
O=C(Oc1c(Cl)cc(Cl)c2cccnc12)c1ccco1	-16	-1	68*	2	-20	10
N#C/C(=C\c1ccc[nH]1)S(=O)(=O)c1ccccc1	-6	0	-10	-47	-13	1
O=C(CSCc1c(Cl)cccc1Cl)Nc1ccc2c(c1)OCO2	-10	9.7*	46	-37	6	31
COC(=O)c1ccccc1NC(=O)c1ccc(COc2cc(C)cc(C)c2)o1	-3	11*	.	-34	-3	20
O=C(N/N=C/c1ccc(F)cc1)c1c(O)c2ccccc2[nH]c1=O	-25	0	.	-8	57*	0
O=C(/C=C/c1cccc([N+](=O)[O-])c1)NCCSc1ccccc1	7	-1	-16	-10	-25	29
COCC(C)NC(=O)/C(=C/c1ccccc1)c1ccccc1 (stereo not given)	0	2	.	.	.	.
CC1CCCC2(C1)NC(=S)N(c1ccccc1)N2 (stereo not given)	-15	-2	40	87*	-32	2
Cc1cccn2c(=O)c(C=NCCO)c(Nc3ccc(Cl)cc3)nc12	-25	8.9*	.	.	.	.
COc1ccc(-n2cccc2/C=C2\C(=N)N3N=C(C(C)C)SC3=NC2=O)cc1	-14	11*	-25	.	.	.
Nc1ccc(S(=O)(=O)N2CCCc3ccccc32)cc1	-10	3	.	13	-3	3
CC(NC(=O)c1ccc([N+](=O)[O-])cc1[N+](=O)[O-])c1ccc(-c2ccccc2)cc1 (stereo not given)	5	3	33	-29	1	40*
CC(C)Nc1nc(NC(C)C)nc(N(C)C#N)n1	-13	0	77*	-35	-1	16
COc1ccc2nc3cccc(OC)c3nc2c1	-2	0	.	.	.	.
COC(=O)c1c(NC(=O)CC2SC(N)=NC2=O)sc(C)c1C (stereo not given)	-3	6	.	.	.	.
OCCNC(=S)NCc1ccccc1	-22	.	.	.	.	.
Cc1cc(/C=N/n2cnnc2)c(C)n1-c1ccc(OCc2ccc(Cl)cc2Cl)cc1	-29	0	0	46*	-11	3
CCC(C)NC(=O)CC(NS(=O)(=O)c1ccc(NC(C)=O)cc1)C(C)C (stereo not given)	-10	2	-47	.	.	.
CSc1nc(Cl)c(Cc2ccc(OC(C)C)cc2)c(N(C)C)n1	-7	8.9*	.	-11	8	12
Cn1cc([N+](=O)[O-])c(C(=O)N/N=C/c2ccc3c(c2)OCO3)n1	3	0	78*	.	.	.
O=C(NCC1CCCO1)c1ccc(COc2ccc(F)cc2)o1 (stereo not given)	-6	1	17	16	-15	32*
CCCCn1c(=O)c(CCC(=O)OCC(=O)NCc2ccc(OC)c(OC)c2)nc2ccccc21	18	5	?	.	.	.
O=C(N/N=C/c1sc2ccccc2c1O)c1cccc2ccccc12	0	3	-3	91*	-4	3
SMILES	MDM2 E3 inh	RAM inhibit	INS promoter inh	Yeast growth inh	Yeast lifespan up	Measles CPE
O=C(NCc1ccco1)c1ccc(COCC(F)(F)C(F)F)cc1	9	0	.	-35	-4	33*
CCN(c1ccc(NS(=O)(=O)c2cc(Cl)ccc2Cl)cc1)C(C)C	-7	0	69*	-20	8	3
COc1ccc(/C=N/NC(=O)c2ccc(Cn3cc([N+](=O)[O-])cn3)o2)c(OC)c1C	-9	9.5*	.	-13	1	5
CCC(C)NC(=O)CSc1nc2ccsc2c(=O)n1-c1ccc(OC)cc1 (stereo not given)	-17	3	-32	-14	3	29
CC1CC(C)CN(c2cc(N(C)CCO)c([N+](=O)[O-])c3nonc23)C1 (stereo not given)	-5	1	.	.	.	.
Cn1c(=O)c(C(=O)COC(=O)c2cc(-c3ccccc3)nc3ccccc23)c(N)n(Cc2ccccc2)c1=O	.	7	-48	-37	8	25*
Oc1c(Br)cc(Br)cc1C=Nc1ccc2c(c1)OCCO2	.	-2	.	.	.	.

High-throughput results: PubChem, several laboratories
